In ChEMBL document CHEMBL1133845, “N-propargyl-2-alkynylbenzothiazolium aza-enediynes: role of the 2-alkynylbenzothiazolium functionality in DNA cleavage” (Bioorg Med Chem Lett, 2001) one finds DNA cleavage data, which are given here for six compounds.

This experiment in a line: Normalized percent cleavage of DNA from cleavage reactions (20 h) containing 100 μM compound and 50 μM (bp) supercoiled DNA at pH 9.0 in 20 mM TRIS buffer. The procedure, abridged:
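Supercoiled ΦX174 DNA (50 μM bp) incubated with 100 μM compound in 20 mM TRIS, pH 9, for 20 h at 37 °C. Relaxed circular (Form II) and linear (Form III) DNA resolved on agarose gel and expressed as normalized percent cleavage. Mean ± SD over separate determinations.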
Compound `C#CC[n+]1c(C#C[Si](C(C)C)(C(C)C)C(C)C)sc2ccccc21` gave a DNA cleavage of 7%. On to `C(#Cc1nc2ccccc2s1)c1ccccc1`, for which the DNA cleavage came to 0%. With `C#CC[n+]1c(C#Cc2ccccc2)sc2ccccc21`, the DNA cleavage came out at 40%. For `C#CC[n+]1c(C#C[Si](C)(C)C)sc2ccccc21`, the DNA cleavage was found to be 33%. To `C#CC[n+]1c(C#Cc2ccc(C)cc2)sc2ccccc21` belongs 42%; to `C[n+]1c(C#Cc2ccccc2)sc2ccccc21`, 48%.
